# Jurkat viability: cytotoxicity toward Jurkat T cells, primary screen, cytotoxicity control, cell-based, Jurkat E6.1, 60K MLSMR library; AID 463, 2006; Jurkat E6.1 viability, ATP luminescence, 48 h; 1.2% of 56,000 active; inhibition, % at 4 µM;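 active = inhibition above the mean inhibition of all tested compounds plus 3 SD, cut at about 28% in these data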
# H69AR inhibit: proliferation blockers of H69AR lung cancer cells, primary screen, cell-based, human, 86K library; 6% of 85,000 active; H69AR lung tumor viability, ATP luminescence, 72 h; hits give low values; AID 598, 2007; viability, % at 10 µM;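 active = viability at or below 40%; inactive = viability above 40%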;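 note: multidrug resistant small cell line overexpressing MRP-1 efflux transporter; 100% = mean luminescence of untreated control wells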
# HUVEC inhibit: inhibitors of HUVEC proliferation, primary screen, cell-based, 384-well; viability, % at 10 µM (by protocol); 1.1% of 86,000 active; CellTiter-Glo luminescence, 72 h; hits give low values;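 active = viability at or below 30%; inactive = viability above 30%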;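 note: 100% = median luminescence of DMSO-only cell control wells on each plate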
# E coli WT exp: growth inhibitors of wild-type E. coli, primary screen, strain BW25113, expanded library, OD600; OD600 absorbance; growth inhibition, % at 100 µM; 0.15% of 98,000 active;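 active = growth inhibition above about 50% at one test dose, limit read from the data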;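 note: growth measured after 20 h incubation at 37 °C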
# tolC growth inh: growth inhibitors of E. coli tolC mutant, primary screen, strain BW25113 ΔtolC::kan, 384-well. OD615. growth inhibition, % at 10 µM (by protocol). 2.2% of 65,000 active;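 active = growth inhibition at or above a cutoff equal to the mean over every tested compound plus 3 SD, cut at about 60% in these data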;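 note: growth measured after 20 h incubation at 37 °C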
#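 Test system – E. coli BW25113 ΔtolC::kan, tolC deletion mutant strain · Detection – OD at 615 nm · Buffer or medium – LB with kanamycin 50 µg/mL · Times – 20 h compound exposure of bacteria at 37 °C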
# Fibroblast inh: antiproliferative effect on LL 47 fibroblasts – human, LL 47 cells, CellTiter-Glo luminescence, primary screen | 1.1% of 85,000 active | viability, % at 10 µM | LL 47 human lung fibroblast viability, ATP luminescence; hits give low values;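 active = viability at or below 50% in the single dose screen; inactive = viability above 50%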;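 note: compound exposure lasted 72 h before the ATP readout; 100% = median luminescence of untreated cell-only wells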
#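 Signal: luminescent ATP detection, CellTiter-Glo; assay system: LL 47 human lung fibroblasts; input: 1,150 cells/well; incubation: overnight cell rest, 72 h compound treatment at 37 °C; measure: % viability versus median cells-only luminescence; medium: IMEM growth medium with 15% fetal bovine serum; dosing: compound addition at 0.1% DMSO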
# Starred values were filed as active, the others as inactive; x = not tested or not shown. An excerpt weighted towards active compounds, which were near 6.4% of everything screened.
SMILES,Jurkat viability,H69AR inhibit,HUVEC inhibit,E coli WT exp,tolC growth inh,Fibroblast inh
Cc1ccc(Nc2cnn(C34CC5CC(CC(CC(=O)O)(C5)C3)C4)c(=O)c2Cl)cc1,x,96.5,94.6,-11.0,x,106.7
CCOC(=O)c1c(CN2CCN(Cc3ccccc3)CC2)n(C)c2cc(Br)c(OC)cc12,x,13.9*,74.8,-12.0,x,101.4
COC(=O)c1cc(OC)c(OC)cc1NC(=O)c1c(-c2ccccc2Cl)noc1C,17.0,34.7*,89.0,0.0,16.8,x
Cc1ccc(S(=O)(=O)N(c2nc(N(C)C)nc(N(C)C)n2)n2cnnc2)cc1,x,x,x,-6.0,x,x
Cc1cc(NC(=O)C2CCN(S(=O)(=O)c3cnc[nH]3)CC2)ccc1Br,1.6,65.8,92.0,-16.0,7.6,99.9
N#Cc1c(NC(=O)CSc2ncn[nH]2)sc2c1CCCC2,x,18.1*,86.3,-2.0,x,90.1
COc1ccc(C2=CC(c3c(C)nn(-c4ccccc4)c3Cl)n3nnnc3N2)cc1OC (stereo not drawn),0.9,24.5*,79.8,-4.0,32.4,87.7
CCn1c2ccccc2c2nnc(SCC(=O)N3CC(C)OC(C)C3)nc21 (stereo not drawn),1.5,83.5,89.5,2.0,-6.0,101.2
Cc1cccc(NC(=O)c2cc3n(n2)C(C(F)(F)F)CC(c2ccc4c(c2)OCO4)N3)c1 (stereo not drawn),-2.0,x,x,-13.0,68.4*,x
O=S(=O)(Nc1nc2ccccc2nc1N1CCN(c2ccccc2F)CC1)c1ccc(Cl)cc1,x,61.7,57.5,-11.0,x,101.5
Cc1ccc(C(C)C)c(Oc2nnnn2-c2ccccc2)c1,12.3,30.2*,84.4,8.0,92.2*,87.1
Cc1ccc(-n2nc(C)c3c(C)c(CCC(=O)NCc4ccccc4)c(C)nc32)cc1,x,32.2*,66.0,-8.0,x,77.2
O=C(CCc1ccccc1)NC(NC(=S)Nc1ccc(Cl)cc1)C(Cl)(Cl)Cl (stereo not drawn),x,x,x,-3.0,x,x
CCOC(=O)c1cnc(-n2nc(C)cc2C)nc1NC1CCCCC1,13.2,1.1*,31.8,12.0,100.0*,x
Cc1onc(-c2c(F)cccc2Cl)c1C(=O)N1CCc2ccccc21,x,30.2*,102.7,-8.0,x,109.4
Cc1nn(C(C)C(=O)N2CCc3ccccc32)c(C)c1[N+](=O)[O-] (stereo not drawn),x,x,x,-3.0,x,x
Cc1ccc(CSc2nc3c(c(=O)[nH]c(=O)n3C)n2CCC(C)C)cc1,10.9,43.8,76.4,-6.0,23.3,88.6
O=C(Nc1ccc2c(c1)OCO2)C1COc2ccccc2O1 (stereo not drawn),1.9,78.4,78.2,9.0,14.5,100.0
CCc1nc(SCc2ccc(C(=O)OC)o2)c2c(=O)n(C)c(=O)n(C)c2n1,3.9,59.8,77.3,-8.0,8.5,100.2
O=C(CN(CC1CCCO1)C(=O)CNS(=O)(=O)c1ccc(Cl)cc1)NCC1CCCO1 (stereo not drawn),x,96.3,93.4,x,x,100.1
O=C1CC(N(CCc2ccccc2)C(=S)Nc2cc(Cl)ccc2Cl)C(=O)N1c1c(Cl)cccc1Cl (stereo not drawn),x,x,x,-15.0,x,x
Cc1ccc(-c2csc(N(C)C(=O)c3c(C)nn(-c4ccccc4)c3Cl)n2)cc1,x,x,x,-12.0,x,x
O=c1c2c3c(sc2nc2sc(CN4CCOCC4)cn12)CCCC3,-4.3,88.5,92.2,-5.0,-4.4,102.6
COc1ccc2oc(=O)c(C(=O)Oc3ccc(NC(C)=O)cc3)cc2c1,x,x,x,-4.0,x,x
CCSc1nnc([C@@H]2CCCN2C(=O)OC(C)(C)C)o1,-0.2,101.5,87.5,-3.0,-28.8,93.5
SMILES,Jurkat viability,H69AR inhibit,HUVEC inhibit,E coli WT exp,tolC growth inh,Fibroblast inh
CCCCOc1ccc(Br)cc1/C(C)=N/NC1=NCCN1,x,82.9,7.1*,x,x,22.8*
CCOc1ccc2nc(NC(=O)C3CCCN(S(=O)(=O)c4c(C)noc4C)C3)sc2c1 (stereo not drawn),6.6,x,x,x,18.1,x
CC(C)(C)c1ccc(OCc2nc(-c3ccccn3)no2)c(Br)c1,-0.9,66.3,98.1,3.0,100.0*,100.0
COCCN1C(=O)C(=O)/C(=C(/O)c2ccc(S(=O)(=O)N3CCOCC3)cc2)C1c1ccc(C(C)C)cc1 (stereo not drawn),x,x,x,3.0,x,x
CCN(Cc1ccccc1)S(=O)(=O)c1ccc(C(=O)Nc2nnc(-c3ccccc3OC)o2)cc1,2.1,50.8,65.2,-3.0,97.8*,78.2
Clc1ccc(C2=Nn3c(nnc3-c3n[nH]c4c3CCC4)SC2)cc1Cl,15.7,x,x,11.0,99.2*,x
O=C1C(=O)N(Cc2ccco2)C(c2cccc(Cl)c2)/C1=C(\O)c1ccc2c(c1)OCCO2 (stereo not drawn),-0.9,x,x,3.0,69.7*,x
O=C(Cc1ccc(F)cc1)c1ccc(O)cc1O,x,99.8,102.6,18.0,x,107.4
COc1cc2c(cc1OC)C(c1ccc(-c3ccccc3Cl)o1)=NCC2,x,29.5*,67.8,8.0,x,81.5
Cc1ccc(-c2cc(C(=O)N3CCN(c4ncccn4)CC3)c3ccccc3n2)cc1,14.3,11.4*,70.8,-14.0,11.4,x
c1cc2c(cc1C1=Nn3c(nnc3C3CCCCC3)SC1)OCO2,x,29.5*,75.2,7.0,16.7,83.8
O=S(=O)(c1ccc(F)cc1)N1CCN(c2ccccc2)CC1,x,76.6,89.7,4.0,x,96.4
CCOC(=O)C(Oc1ccc(=O)n(-c2ccccc2)n1)C(C)=O (stereo not drawn),1.5,96.0,94.6,-9.0,-8.8,98.9
Cc1cccc(NC(=O)c2sc3nc4c(c(-c5cccs5)c3c2N)CN(C)CC4)c1,x,56.8,14.9*,-2.0,x,81.2
Cc1ccccc1Cn1nc(C)c(NC(=O)c2noc3c2CCCC3)c1C,8.0,91.0,96.8,1.0,5.3,x
Cc1cc(C)nc(-n2nc(C)cc2Nc2ccccc2)n1,0.9,10.4*,78.3,2.0,76.3*,77.3
CCc1ccc(OCc2nnc(SCC(=O)N3CCN(c4ccccc4)CC3)o2)cc1,x,97.0,83.4,x,x,91.0
CCCCCOc1ccc(C(=O)NCC(=O)NCC(=O)OCC)cc1,x,24.6*,56.5,-11.0,12.8,83.2
CCOC(=O)C1=C(C)N=c2s/c(=C3/C(=O)Nc4ccccc43)c(=O)n2C1c1ccc(C)cc1 (stereo not drawn),x,1.8*,3.2*,x,x,87.6
CC1CCc2c(sc(NC(=O)CSc3ncnc4c3cnn4-c3ccccc3Cl)c2C#N)C1 (stereo not drawn),x,72.8,87.7,-10.0,x,83.1
C=C(C)C1Cc2c(C)nn(-c3nc(C)cc(C)n3)c2C1 (stereo not drawn),x,3.2*,92.1,1.0,22.4,87.6
COc1cccc(-c2nc(NC(C)C)c3ccccc3n2)c1O,x,94.7,62.0,-13.0,23.6,62.5
O=C(O)C1CC=CCC1C(=O)Nc1ccc(S(=O)(=O)N2CCCc3ccccc32)cc1 (stereo not drawn),35.1*,91.8,78.6,5.0,61.0*,93.9
CCOC(=O)c1cnc(-n2nc(C)cc2C)nc1Nc1ccc(N(C)C)cc1,0.3,3.0*,56.3,7.0,78.3*,30.0*
CCC(C(=O)c1ccccc1)N(C(=O)c1ccccc1Cl)N1C(=O)C2C3C=CC(C3)C2C1=O (stereo not drawn),x,x,x,-4.0,x,x
COc1ccccc1-c1nnc(NC(=O)c2ccccc2F)o1,-3.5,1.9*,95.5,7.0,0.9,88.4

# Compound activity from PubChem BioAssay.
